Results: ChEMBL document CHEMBL2311462, “Design, synthesis, and functional evaluation of leukocyte function associated antigen-1 antagonists in early and late stages of cancer development” (J Med Chem, 2013)
Calls of active or inactive are those of the source. No cut-off for these calls is given here.

Legend:
[1] = target: T1, Integrin alpha-L (Mus musculus) (UniProt P24063); assay: Inhibition of LFA-1/ICAM-1 interaction in mouse CT26 cells assessed as PMA-induced adhesion to ICAM-1 expressing HSE cells at 20 ug/ 5 x 10^5 cells by fluorometric microplate reader analysis; type: cell-based
T1 sequence (whole entry): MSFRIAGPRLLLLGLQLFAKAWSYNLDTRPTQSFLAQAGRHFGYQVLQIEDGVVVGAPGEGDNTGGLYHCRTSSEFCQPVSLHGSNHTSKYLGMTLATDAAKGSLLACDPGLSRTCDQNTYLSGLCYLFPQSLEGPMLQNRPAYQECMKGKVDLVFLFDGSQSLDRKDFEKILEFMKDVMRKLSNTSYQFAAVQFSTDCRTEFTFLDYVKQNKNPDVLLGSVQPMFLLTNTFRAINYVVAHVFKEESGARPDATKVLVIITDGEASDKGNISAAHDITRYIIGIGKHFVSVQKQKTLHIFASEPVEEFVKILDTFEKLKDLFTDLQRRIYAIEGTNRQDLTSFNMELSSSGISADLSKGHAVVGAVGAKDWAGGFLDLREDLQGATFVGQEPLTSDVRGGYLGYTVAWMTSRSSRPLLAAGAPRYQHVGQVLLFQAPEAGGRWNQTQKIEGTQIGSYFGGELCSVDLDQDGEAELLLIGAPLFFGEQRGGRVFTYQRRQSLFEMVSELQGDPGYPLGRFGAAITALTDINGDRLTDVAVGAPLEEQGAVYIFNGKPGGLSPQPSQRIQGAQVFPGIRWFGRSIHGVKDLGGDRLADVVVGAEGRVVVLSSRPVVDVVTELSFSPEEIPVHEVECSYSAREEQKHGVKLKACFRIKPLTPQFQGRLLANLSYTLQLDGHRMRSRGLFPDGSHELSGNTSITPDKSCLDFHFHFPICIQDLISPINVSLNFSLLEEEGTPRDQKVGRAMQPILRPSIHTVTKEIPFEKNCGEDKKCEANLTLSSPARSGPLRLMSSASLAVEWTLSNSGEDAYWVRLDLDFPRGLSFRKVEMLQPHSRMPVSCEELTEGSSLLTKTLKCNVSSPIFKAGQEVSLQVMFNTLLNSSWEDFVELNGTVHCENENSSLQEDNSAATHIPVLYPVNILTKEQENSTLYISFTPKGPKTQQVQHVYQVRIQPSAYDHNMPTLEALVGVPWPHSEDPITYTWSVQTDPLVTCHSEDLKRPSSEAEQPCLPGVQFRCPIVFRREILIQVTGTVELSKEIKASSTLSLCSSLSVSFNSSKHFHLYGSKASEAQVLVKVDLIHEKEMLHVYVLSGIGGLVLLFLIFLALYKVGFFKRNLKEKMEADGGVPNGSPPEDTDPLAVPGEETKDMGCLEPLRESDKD
Outline: (§1)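 CT26-CC or Lim51b-CC cells were stimulated with PMA and preincubated for 30 min with compound or anti-LFA-1 antibody. Adhesion to hepatic sinusoidal endothelial cells was then quantified using a previously validated in vitro bioassay. Significance was assessed by ANOVA with Bonferroni post hoc test.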

[2] = target: T1, Integrin alpha-L (Mus musculus); assay: Inhibition of LFA-1/ICAM-1 interaction in mouse Lim51b cells assessed as PMA-induced adhesion to ICAM-1 expressing HSE cells at 20 ug/ 5 x 10^5 cells after 30 mins by fluorometric microplate reader analysis; type: cell-based; outline: as §1
B16M = assay: Inhibition of VLA-4/VCAM-1 interaction in mouse B16M cells assessed as PMA-induced adhesion to immobilized VCAM-1 at 25 ug/ 5 x 10^5 cells after 30 mins by microplate reader analysis; type: cell-based
B16 [3] = assay: Inhibition of VEGF production in mouse B16 M cells at 10 ug/ml preincubated for 30 mins prior to ICAM addition measured after 2 hrs by ELISA; type: functional, cell-based
[4] = Binding affinity to I-domain of human integrin alphaL (amino acid residues 128 to 307) plus initial methionine K287C/K294C mutant expressed in BL21 cells by NMR spectroscopy; type: cell-based
[5] = target: T2, Integrin alpha-L (Homo sapiens) (UniProt P20701); assay: Inhibition of LFA-1/ICAM-1 interaction in human peripheral blood leukocytes assessed as reduction on PMA-induced adhesion to immobilized human recombinant ICAM-1 at 20 ug/ 5 x 10^5 cells after 30 mins by fluorescence assay; type: cell-based
T2 sequence (whole entry): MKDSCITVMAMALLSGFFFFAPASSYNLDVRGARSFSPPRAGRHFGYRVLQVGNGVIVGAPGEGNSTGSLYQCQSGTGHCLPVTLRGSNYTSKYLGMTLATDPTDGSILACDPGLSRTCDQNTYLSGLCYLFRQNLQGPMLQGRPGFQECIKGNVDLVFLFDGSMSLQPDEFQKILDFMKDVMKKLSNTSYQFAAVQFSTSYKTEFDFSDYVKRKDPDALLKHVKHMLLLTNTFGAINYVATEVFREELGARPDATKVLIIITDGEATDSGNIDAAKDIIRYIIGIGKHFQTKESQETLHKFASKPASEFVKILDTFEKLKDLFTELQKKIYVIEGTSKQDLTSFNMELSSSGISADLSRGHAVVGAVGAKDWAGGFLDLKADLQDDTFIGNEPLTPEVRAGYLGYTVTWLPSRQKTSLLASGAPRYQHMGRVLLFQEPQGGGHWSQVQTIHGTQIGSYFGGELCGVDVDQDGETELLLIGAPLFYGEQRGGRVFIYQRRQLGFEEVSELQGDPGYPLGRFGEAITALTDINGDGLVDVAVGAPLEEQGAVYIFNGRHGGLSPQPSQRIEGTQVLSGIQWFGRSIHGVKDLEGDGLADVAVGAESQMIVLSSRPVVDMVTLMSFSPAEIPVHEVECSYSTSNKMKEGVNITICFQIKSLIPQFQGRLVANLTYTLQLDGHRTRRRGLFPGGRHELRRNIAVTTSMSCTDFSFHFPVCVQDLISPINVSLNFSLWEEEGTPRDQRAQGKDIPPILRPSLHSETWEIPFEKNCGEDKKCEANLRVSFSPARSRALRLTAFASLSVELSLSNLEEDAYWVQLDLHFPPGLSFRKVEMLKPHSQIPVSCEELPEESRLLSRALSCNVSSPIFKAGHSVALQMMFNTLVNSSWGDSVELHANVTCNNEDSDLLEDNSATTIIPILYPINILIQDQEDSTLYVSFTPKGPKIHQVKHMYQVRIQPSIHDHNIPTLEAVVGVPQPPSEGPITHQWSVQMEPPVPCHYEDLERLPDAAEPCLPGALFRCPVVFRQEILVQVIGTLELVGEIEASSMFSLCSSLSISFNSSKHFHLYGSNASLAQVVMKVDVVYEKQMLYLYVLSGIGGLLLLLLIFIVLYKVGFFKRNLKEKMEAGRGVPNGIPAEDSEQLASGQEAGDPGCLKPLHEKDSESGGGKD
Outline: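 Human peripheral blood leukocytes were stimulated with PMA and preincubated with compound. Adhesion to immobilized recombinant human ICAM-1, a commercial form containing all five extracellular domains, was then quantified. Significance was assessed by ANOVA with Bonferroni post hoc test.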

B16 [6] = assay: Inhibition of VEGF production in mouse B16 M cells at 10 ug/ml preincubated for 30 mins prior to H2O2 addition measured after 2 hrs by ELISA; type: functional, cell-based
CT26 [7] = assay: Antimetastatic activity against mouse CT26 cells allografted in BALB/c mouse assessed as reduction in metastasis density at 10 ug/ml preincubated for 30 mins prior to inoculation measured on day 14 relative to control; type: functional
Outline: (§2)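 Male BALB/c mice, 6–8 weeks old and anesthetized (n = 10 per group; three independent experiments), received an intrasplenic injection of 1.5 × 10⁵ viable CT26-CC cells in 0.1 mL Hank's balanced salt solution. Mice were killed on day 14. Densitometric and stereological image analysis gave metastases per 100 mm³ liver (fifteen sections per liver) and the percentage of liver volume occupied.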

BL21 = assay: Inhibition of I-domain of human integrin alphaL (amino acid residues 128 to 307) plus initial methionine K287C/K294C mutant-ICAM1 interaction expressed in BL21 cells after 4 hrs by NMR analysis
Integrin alpha-L = target: T3, Integrin alpha-L (Homo sapiens, UniProt P20701); assay: Binding affinity to I-domain of human integrin alphaL (amino acid residues 128 to 307) plus initial methionine expressed in Escherichia coli by NMR spectroscopy
T3 sequence (P20701 whole entry): T2 sequence (whole entry)

CT26 [8] = assay: Antimetastatic activity against mouse CT26 cells allografted in BALB/c mouse assessed as decrease in cancer cell volume in liver at 10 ug/ml preincubated for 30 mins prior to inoculation measured on day 14 relative to control; type: functional; outline: as §2
[9] = target: Integrin alpha-2 (Homo sapiens) (UniProt P17301); assay: Binding affinity to integrin alpha2 I-domain (unknown origin)
Chain of Integrin alpha-2 (Homo sapiens) (P17301 whole entry): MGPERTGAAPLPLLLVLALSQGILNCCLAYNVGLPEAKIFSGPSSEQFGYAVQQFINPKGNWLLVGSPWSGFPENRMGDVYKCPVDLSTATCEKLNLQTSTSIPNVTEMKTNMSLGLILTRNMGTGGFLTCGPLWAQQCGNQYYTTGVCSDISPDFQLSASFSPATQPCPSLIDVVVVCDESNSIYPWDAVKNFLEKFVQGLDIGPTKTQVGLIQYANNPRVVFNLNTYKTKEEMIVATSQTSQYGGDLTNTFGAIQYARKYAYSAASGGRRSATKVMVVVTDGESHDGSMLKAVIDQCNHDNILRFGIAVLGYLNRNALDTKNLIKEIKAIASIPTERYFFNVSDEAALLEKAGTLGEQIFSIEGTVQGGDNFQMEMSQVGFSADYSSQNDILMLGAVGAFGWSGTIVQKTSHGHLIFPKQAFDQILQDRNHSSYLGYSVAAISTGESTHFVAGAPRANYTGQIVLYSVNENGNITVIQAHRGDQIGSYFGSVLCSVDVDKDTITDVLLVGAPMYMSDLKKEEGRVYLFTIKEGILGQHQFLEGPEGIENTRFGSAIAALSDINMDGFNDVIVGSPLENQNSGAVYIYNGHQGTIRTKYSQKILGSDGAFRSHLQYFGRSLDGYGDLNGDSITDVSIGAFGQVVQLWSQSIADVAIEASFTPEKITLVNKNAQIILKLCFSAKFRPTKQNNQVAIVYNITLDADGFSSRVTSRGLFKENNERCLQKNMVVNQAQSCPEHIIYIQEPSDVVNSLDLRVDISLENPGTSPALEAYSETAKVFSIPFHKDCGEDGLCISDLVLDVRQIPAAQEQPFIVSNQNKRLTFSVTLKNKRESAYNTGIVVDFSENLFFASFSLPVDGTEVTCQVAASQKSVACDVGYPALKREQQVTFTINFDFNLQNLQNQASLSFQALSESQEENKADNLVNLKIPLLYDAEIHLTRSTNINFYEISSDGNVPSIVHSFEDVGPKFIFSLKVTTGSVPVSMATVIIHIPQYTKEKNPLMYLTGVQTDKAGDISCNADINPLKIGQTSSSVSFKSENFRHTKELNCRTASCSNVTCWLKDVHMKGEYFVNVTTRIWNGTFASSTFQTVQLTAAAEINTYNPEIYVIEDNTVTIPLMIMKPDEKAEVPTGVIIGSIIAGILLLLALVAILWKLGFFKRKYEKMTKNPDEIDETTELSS

Homo sapiens = species on record: Homo sapiens; assay: Binding affinity to protein G B1-domain (unknown origin)
CT26 [10] = assay: Antitumor activity against mouse CT26 cells allografted in BALB/c mouse assessed as decrease in tumor volume at 2.5 mg/kg, sc measured on day 15 relative to control; type: functional; parameters: scale not given: the % may be the effect or the level left; details: route subcutaneous
Outline: (§3)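 BALB/c mice were injected subcutaneously with 5 × 10⁵ CT26-CC cells. Compound/PAMAM G3.5 was then given as daily subcutaneous injections at 2.5 mg/kg. Primary tumors were removed on day 15 and their volume was measured. Ki67 was scored by immunohistochemistry as the percentage of positive tumor cells across 10 random fields. Significance was assessed by ANOVA with a post hoc test.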

CT26 [11] = assay: Antitumor activity against mouse CT26 cells allografted in BALB/c mouse assessed as decrease in expression level of protein Ki67 at 2.5 mg/kg, sc measured on day 15 relative to control; type: functional; parameters: scale not given: the % may be the effect or the level left; details: route subcutaneous; outline: as §3

CC[C@H](C)[C@H](OCc1ccccc1)[C@H]1[C@H]([N+](=O)[O-])[C@H](c2ccccc2)N[C@]1(C)C(=O)NCCCCCC(=O)O
inhibition [1]: Active

CC[C@H](C)[C@H](OCc1ccccc1)[C@H]1[C@H]([N+](=O)[O-])[C@H](c2ccccc2)N[C@@H]1C(=O)NCCC(=O)O
inhibition [2]: Active
inhibition [1]: Active

CC[C@H](C)[C@H](OCc1ccccc1F)[C@H]1[C@H]([N+](=O)[O-])[C@H](c2ccsc2)N[C@@H]1C(=O)NCCC(=O)O
inhibition [1]: inactive

CC[C@H](C)[C@H](OCc1ccccc1)[C@H]1[C@H]([N+](=O)[O-])[C@H](c2ccccc2)N[C@]1(C)C(=O)NCCC(=O)O
inhibition (B16M): inactive
inhibition [2]: Active
inhibition (B16 [3]): Active
Kd [4]: 81.1 µM
inhibition [5]: Active
inhibition (B16 [6]): Active
fold change (FC) (CT26 [7]): 25
inhibition (BL21): inactive
Kd (Integrin alpha-L): 10.1 µM
fold change (FC) (CT26 [8]): 25
inhibition [1]: Active

CC[C@H](C)[C@H](OCc1ccccc1)[C@H]1[C@H]([N+](=O)[O-])[C@H](c2ccccc2)N[C@]1(C)C(=O)NCCCCC(=O)O
inhibition [1]: Active

CC[C@H](C)[C@H](OCc1ccccc1)[C@H]1[C@H]([N+](=O)[O-])[C@H](c2ccccc2)N[C@@H]1C(=O)NCCCCC(=O)O
inhibition [1]: Active

CC[C@H](C)[C@H](OCc1ccccc1)[C@H]1[C@H]([N+](=O)[O-])[C@H](c2ccccc2)N[C@]1(C)C(=O)NCCCC(=O)O
Activity [9]: inactive
Activity (Homo sapiens): inactive
Kd (Integrin alpha-L): 7.4 µM
inhibition [1]: Active

CC[C@H](C)[C@H](OCc1ccccc1)[C@H]1[C@H]([N+](=O)[O-])[C@H](c2ccccc2)N[C@@H]1C(=O)NCCCC(=O)O
inhibition [1]: Active

CC[C@H](C)C(=O)O[C@H]1C[C@@H](C)C=C2C=C[C@H](C)[C@H](CC[C@@H]3C[C@@H](O)CC(=O)O3)[C@H]21
Activity [9]: inactive

CC[C@H](C)[C@H](OCc1ccccc1)[C@H]1[C@H]([N+](=O)[O-])[C@H](c2ccccc2)N(C(=O)CN)[C@]1(C)C(=O)NCCC(=O)O
Activity (CT26 [10]): 77%
Activity (CT26 [11]): 40%
inhibition [1]: Active

CC[C@H](C)[C@H](OCc1ccccc1)[C@H]1[C@H]([N+](=O)[O-])[C@H](c2ccccc2)N[C@@H]1C(=O)NCC(=O)O
inhibition [1]: inactive

CC[C@H](C)[C@H](OCc1ccccc1)[C@H]1[C@H]([N+](=O)[O-])[C@H](c2ccccc2)N[C@@H]1C(=O)NCCCCCC(=O)O
Activity (CT26 [10]): 85%
inhibition [5]: Active
Activity (CT26 [11]): 40%
inhibition [1]: Active
